This is a sample that favours compounds with a hit; in the whole collection about 1.6% have one here.
SKN-1 block: C. elegans SKN-1 inhibition; C. elegans VP596 Pgst-4::GFP/RFP ratio, acrylamide-induced, 24 h; inhibition, % at 21.8 µM; 360,000 tested, 0.49% active;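 active = interference check ratio from 0.5 to 1.5 plus GFP to RFP signal ratio inhibition reaching or exceeding a fixed threshold, cut at about 30% in these data, passing the limit was not always enough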
MsrA act: activates bovine MsrA enzyme | purified bovine MsrA, absorbance read-out | activation, % at 10.6 µM | 360,000 tested, 0.3% active | AID 602163; in the data active = activation above about 7.5%
MsrA inh: inhibits bovine methionine sulfoxide reductase A. purified bovine MsrA, absorbance read-out. inhibition, % at 15.5 µM. 360,000 tested, 0.75% active
p-CIP stab down: lowers stability of the mouse p/CIP coactivator protein; AID 1984; F442A p/CIP-EGFP cells, EGFP fluorescence, 16 h; 290,000 tested, 0.01% active; decrease of EGFP signal, % at 10 µM; Q05BA5;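 active = EGFP signal decrease of at least 30% at 10 µM or well 3 SD below plate mean, unless failing retest; inactive = the rest, including hits failing retest or dose response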
Target sequence (Q05BA5 1-1403): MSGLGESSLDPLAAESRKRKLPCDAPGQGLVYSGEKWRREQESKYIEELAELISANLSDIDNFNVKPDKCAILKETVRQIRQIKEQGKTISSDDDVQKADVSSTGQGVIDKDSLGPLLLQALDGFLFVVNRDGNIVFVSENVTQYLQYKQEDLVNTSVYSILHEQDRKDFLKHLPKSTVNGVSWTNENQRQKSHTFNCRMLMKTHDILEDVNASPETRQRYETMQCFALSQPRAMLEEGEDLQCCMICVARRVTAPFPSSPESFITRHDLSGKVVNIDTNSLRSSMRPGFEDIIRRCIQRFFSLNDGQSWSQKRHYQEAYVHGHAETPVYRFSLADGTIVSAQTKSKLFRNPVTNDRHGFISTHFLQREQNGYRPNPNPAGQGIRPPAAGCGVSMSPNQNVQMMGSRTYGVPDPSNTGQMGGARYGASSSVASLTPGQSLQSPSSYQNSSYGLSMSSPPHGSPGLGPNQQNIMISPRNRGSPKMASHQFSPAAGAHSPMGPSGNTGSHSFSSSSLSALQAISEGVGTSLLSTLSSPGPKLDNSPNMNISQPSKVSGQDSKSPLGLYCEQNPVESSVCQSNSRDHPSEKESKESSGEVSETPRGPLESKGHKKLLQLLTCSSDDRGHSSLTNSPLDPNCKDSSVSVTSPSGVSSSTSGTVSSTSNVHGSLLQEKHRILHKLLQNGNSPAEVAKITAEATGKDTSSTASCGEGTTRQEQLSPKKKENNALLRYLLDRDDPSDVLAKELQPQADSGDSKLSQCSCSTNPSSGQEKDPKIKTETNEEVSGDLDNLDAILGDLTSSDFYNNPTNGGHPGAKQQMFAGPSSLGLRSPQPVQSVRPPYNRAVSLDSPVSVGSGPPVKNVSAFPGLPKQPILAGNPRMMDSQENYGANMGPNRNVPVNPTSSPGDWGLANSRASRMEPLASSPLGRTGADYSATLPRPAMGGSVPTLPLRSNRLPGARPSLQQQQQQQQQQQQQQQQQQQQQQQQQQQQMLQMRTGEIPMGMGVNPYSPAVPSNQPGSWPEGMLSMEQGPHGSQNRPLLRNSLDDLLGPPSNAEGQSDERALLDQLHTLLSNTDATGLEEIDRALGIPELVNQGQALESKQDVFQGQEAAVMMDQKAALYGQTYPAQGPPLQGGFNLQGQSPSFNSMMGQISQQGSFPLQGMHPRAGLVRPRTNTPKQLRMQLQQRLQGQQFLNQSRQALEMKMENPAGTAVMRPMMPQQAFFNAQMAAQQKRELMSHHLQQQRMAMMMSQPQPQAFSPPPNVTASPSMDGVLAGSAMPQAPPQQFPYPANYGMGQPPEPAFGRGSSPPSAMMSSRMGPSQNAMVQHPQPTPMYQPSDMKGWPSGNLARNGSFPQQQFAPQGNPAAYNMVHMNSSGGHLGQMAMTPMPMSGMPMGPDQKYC
MT1-MMP act inh: blocks activation of human MT1-MMP; P50281; HT1080 RFP-PRO-GFP cells, GFP/RFP ratio fluorescence, overnight; percent of plate control window, DMSO zero; GFP/RFP ratio change, % at 20 µM; 360,000 tested, 0.061% active; AID 651647;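 active = GFP/RFP ratio change of at least 30% with cell ATP level not reduced by more than half and red fluorescence within 50% of control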
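Assay system: HT1080 RFP-PRO-GFP cells. Benchmarks: DMSO vehicle wells and RFP-L50D-GFP reporter cell wells. Times: overnight cell settling, then overnight compound exposure, 37 °C, 5% CO2. Compound: 20 µM single dose, 1% DMSO. Read-out basis: GFP/RFP fluorescence ratio.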
MsrA conf: bovine MsrA inhibition, confirmed; shares compounds with MsrA inh; purified bovine MsrA, absorbance read-out; inhibition, % at 15.5 µM; 2,300 tested, 41% active; AID 651822;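 also: coupled to thioredoxin reductase with NADPH and selenocystamine and DMSO as substrate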
Numbers stand for hits; i = inactive; nt = no result shown. Rule as the data show it, unless noted: active = inhibition above about 4.5%; inactive = the rest.

SMILES	SKN-1 block	MsrA act	MsrA inh	p-CIP stab down	MT1-MMP act inh	MsrA conf
O=C(N/N=C/C=C/c1ccc2c(c1)OCO2)C(O)c1ccccc1 (stereo not drawn)	i	i	6.7	i	i	4.8
COc1ccc(/C=N/NC(=O)c2cc(-c3ccccc3)nc3ccccc23)c(OC)c1	i	i	5.4	i	i	i
COc1ccc(-n2c(O)c(/C=N/Nc3nc(C)cc(C)n3)c3ccccc3c2=O)cc1OC	i	i	i	i	i	nt
COc1cc(/C=N/n2cnnc2-n2nc(C)cc2C)cc([N+](=O)[O-])c1O	i	i	5.2	i	i	i
COc1ccc(Nc2nc3cc(C)ccc3cc2C#N)cc1	i	i	8.7	i	i	6.9
Cc1ccc(N(C)S(=O)(=O)c2cccc(C(=O)Oc3ccc4c(C)cc(=O)oc4c3)c2)cc1	i	i	4.8	i	i	i
COc1cc(/C=N/NC(=O)C(=O)Nc2ccccn2)ccc1O	i	i	5.3	i	i	5.0
O=C(N/N=C/c1cc2ccccc2nc1Cl)/C(=C/c1cccs1)NC(=O)c1ccccc1	i	i	i	i	i	nt
Cc1nc(N2CCN(Cc3ccc4c(c3)OCO4)CC2)c2oc3ccccc3c2n1	i	i	9.9	nt	i	i
CCC(C)Oc1ccc(/C=C/c2[nH]c(=O)[nH]c(=O)c2[N+](=O)[O-])cc1OC (stereo not drawn)	i	i	7.6	i	i	4.6
COc1cc(/C=N/NC(=O)c2ccncc2)ccc1O	i	i	i	i	i	nt
Cc1cc(C(=O)N/N=C/c2sc(N3CCOCC3)nc2-c2ccccc2)c(C)o1	i	i	17.4	i	i	6.7
Cc1ccccc1Nc1n[nH]c(C)c1[N+](=O)[O-]	i	i	i	i	i	nt
COc1ccc(-c2cc(NC=O)c3ncc(-c4cccc(C(=O)NCCN(C)C)c4)n3c2)cc1	i	i	11.4	nt	i	i
CCOc1ccc(/C=C(\C)C(=O)c2c(C)cc(C)[nH]c2=O)cc1	i	i	6.2	i	i	i
COc1cc(/C=N/NC(=O)c2ccc(C)nc2)cc([N+](=O)[O-])c1O	i	i	5.3	i	i	i
C[C@H]1Cn2cnc(C(=O)N(C)Cc3ccccc3)c2C(=O)N1	nt	nt	i	nt	nt	nt
COC(=O)Cc1nnn2c1[C@H](C)[C@H](c1ccccc1Br)OC[C@H](C)C2	nt	nt	i	nt	nt	nt
O=C(O)CC1S/C(=N/N=C/c2ccc(-c3ccc(Cl)c([N+](=O)[O-])c3)o2)NC1=O (stereo not drawn)	i	i	5.4	i	i	i
CC(C)C[C@H]1COc2cc(N3CCOCC3)ccc2S(=O)(=O)N1	nt	nt	i	nt	nt	nt
COc1cc(/C=C(/C(=O)c2cccs2)c2nc3ccccc3[nH]2)cc(OC)c1O	i	i	5.5	i	i	i
Cc1[nH]c2ccccc2c1/C=N/NC(=O)c1cc(-c2cccs2)[nH]n1	i	i	4.7	i	i	i
COc1ccc(/C=N/NC(=O)c2cnccn2)cc1O	i	i	4.8	i	i	4.8
O=[N+]([O-])c1ccc(Cl)c(-c2ccc(/C=N/n3cnnc3)o2)c1	i	i	5.2	i	i	6.0
Oc1cccc(/C=N/Nc2ncnc3c2ncn3Cc2ccccc2)c1	i	i	4.8	i	i	5.2
SMILES	SKN-1 block	MsrA act	MsrA inh	p-CIP stab down	MT1-MMP act inh	MsrA conf
COC(=O)c1ccsc1NS(C)(=O)=O	nt	nt	i	nt	nt	nt
COC(=O)Cc1nnn2c1[C@H](C)[C@@H](OC)c1ccc(C(F)(F)F)cc1-2	nt	nt	i	nt	nt	nt
CCC1=[N+](CC(=O)c2ccc(C)cc2)CCn2c(C)ccc21	i	i	i	i	i	nt
O=C(C(=O)N1CCC(CNC(=O)C2COc3ccccc3O2)CC1)c1cccs1 (stereo not drawn)	nt	nt	i	nt	nt	nt
Cc1ccc(-n2ccc(=O)c(C(=O)Nc3ccc(S(=O)(=O)Nc4onc(C)c4C)cc3)n2)cc1	i	i	4.8	i	i	i
O=C(C(=O)N1CCC(CNS(=O)(=O)c2cccc(C(F)(F)F)c2)CC1)c1cc2ccccc2o1	nt	nt	i	nt	nt	nt
CC(=O)c1ccc(-c2nc3ccccc3n2C)o1	i	i	6.7	i	i	i
Cc1nc(N/N=C/c2cccc(F)c2)cc(N2CCOCC2)n1	i	i	i	i	i	nt
CCN1CCCC1CNC(=O)Cn1nc(C)n2c(cc3cc(F)ccc32)c1=O (stereo not drawn)	i	i	25.0	i	i	i
NC(=O)c1c(N)[nH]c(C(=O)c2ccccc2)c1-c1ccccc1	nt	nt	i	nt	nt	nt
Cc1ccc(-c2csc(NC(=O)c3ccc(C)o3)n2)cc1	i	i	i	i	i	nt
CCCCNC(=O)C[C@H]1C[C@@]2(C(=O)OC)C(=C[C@H](C(C)(C)C)O[C@@H]2C)N(Cc2ccccc2)C1=O	nt	nt	i	nt	nt	nt
CCOC(=O)c1sc(NC(=O)C(C)C)c(C#N)c1C	i	i	i	i	i	nt
COc1ccc2c(c1)CC/C(=C/c1ccccn1)C2=O	i	i	i	i	i	nt
CC(C)c1[nH]nc2c1C(c1cccc(C(F)(F)F)c1)NC2=O (stereo not drawn)	nt	nt	i	nt	nt	nt
O=C(NCC1CCCO1)C(=O)N/N=C/c1ccc(O)c(Cl)c1 (stereo not drawn)	i	i	5.3	i	i	i
O=C(O)c1ccc(/C=N/Nc2ccc(C(F)(F)F)cn2)cc1	i	i	7.0	i	i	6.3
CCN(CC)C(=O)[C@H]1C[C@@H]2[C@H](C[C@@H](c3ccccc3)[C@H]1C)N(c1ccc(F)cc1)C(=O)N2CCCOc1ccccc1	nt	nt	i	nt	nt	nt
CCOC(=O)N1CCC(NC(=O)c2ccc3nc4ccccc4c(=O)n3c2)CC1	nt	nt	nt	i	nt	nt
Cc1cc(C(=O)NNC(=O)c2ccc(Cl)cc2)c2ccccc2n1	i	i	i	nt	i	nt
O=c1cnn(-c2ccccc2)c(-c2ccccc2)c1	i	i	12	i	i	9.5
CC1=C(C(=O)c2ccccc2)C(c2ccc(O)cc2)NC(=S)N1 (stereo not drawn)	i	i	5.4	i	i	i
Oc1ccc(/C=N/Nc2cc(N3CCOCC3)nc(N3CCOCC3)n2)cc1O	i	i	4.7	i	i	i
CN(c1ccc(NC(=O)Cc2cn(C)c3ccccc23)cc1)c1ccccn1	nt	nt	i	nt	nt	nt
COC(=O)C1=C(C)N(Cc2ccc(F)cc2)C(=S)NC1c1cccc(OC)c1 (stereo not drawn)	nt	nt	i	nt	nt	nt
CCc1ccc(-n2c(O)cnc2Nc2nc(C)cc(C)n2)cc1	i	i	9.5	i	i	7.0
Fc1ccccc1Nc1n[nH]c(=S)s1	i	i	i	i	i	nt

Bioassay records as filed in PubChem.
